# In ChEMBL document CHEMBL3745661, “Allosteric inhibitors of Coxsackie virus A24 RNA polymerase” (Bioorg Med Chem, 2016):
# Active and inactive are the calls of the source. The rule behind the calls is not given here.
# How the values were obtained:
# [1] = Lipophilicity, log P of the compound; format: physicochemical; settings: octanol/water
# [2] = test system: Coxsackievirus A24; assay: Inhibition of Coxsackievirus A24 RNA polymerase 3D-POL assessed as reduction in uridylylated VPg level at 25 uM after 60 mins by SDS-PAGE analysis
# How it was run: (§1)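 Purified CVA24 3Dpol (1–2 µg) incubated at 30°C with 1 µg synthetic VPg, 0.5 µg polyA template, 10 µM UTP plus α-32P-UTP, and 0.5 mM Mn(II) acetate in 50 mM HEPES pH 7.5, 8% glycerol. Compounds were diluted from DMSO stocks in that buffer first. Reactions were stopped on ice, run on 16% urea Tris-Tricine SDS-PAGE, and VPgpU and VPgpolyU were phosphorimaged relative to DMSO or buffer controls.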
# [3] = test system: Coxsackievirus A24; assay: Inhibition of Coxsackievirus A24 RNA polymerase 3D-POL assessed as reduction in VPgpolyU level at 25 uM after 60 mins by SDS-PAGE analysis; how it was run: as §1
# [4] = test system: Dengue virus; assay: Inhibition of Dengue virus RNA polymerase NS5 assessed as reduction in polyU formation at 10 uM by SDS-PAGE analysis
# [5] = test system: Coxsackievirus A24; assay: Inhibition of Coxsackievirus A24 RNA polymerase 3D-POL assessed as reduction in uridylylated VPg level at 10 uM by SDS-PAGE analysis; how it was run: as §1
# [6] = test system: Coxsackievirus A24; assay: Inhibition of Coxsackievirus A24 RNA polymerase 3D-POL assessed as reduction in VPgpolyU level at 10 uM by SDS-PAGE analysis; how it was run: as §1
# [7] = test system: Dengue virus; assay: Inhibition of Dengue virus RNA polymerase NS5 assessed as reduction in polyU formation at 20 uM by SDS-PAGE analysis
# [8] = test system: Coxsackievirus A24; assay: Inhibition of Coxsackievirus A24 RNA polymerase 3D-POL assessed as reduction in VPgpolyU level at 20 uM by SDS-PAGE analysis; how it was run: as §1
# [9] = test system: Coxsackievirus A24; assay: Inhibition of Coxsackievirus A24 RNA polymerase 3D-POL assessed as reduction in uridylylated VPg level at 20 uM by SDS-PAGE analysis; how it was run: as §1
Structure (SMILES),logP [1],inhibition [2],inhibition [3],other results
O=S(=O)(NNc1cnc2ccccc2n1)c1ccccc1C(F)(F)F,3.23,inactive,inactive,–
COC(=O)c1cc(=O)c2cc(NC(=O)c3ccc(OC(F)(F)F)cc3)ccc2[nH]1,2.78,inactive,inactive,–
c1ccc2c(c1)c1ccccc1c1nn3nnnc3nc21,3.16,inactive,inactive,–
c1ccc2c(c1)Nc1nc3ccccc3nc1O2,3.46,inactive,inactive,–
O=c1[nH]c2ccc(S(=O)(=O)Nc3cccc(F)c3)cc2o1,2.06,–,–,inhibition [4]: inactive; inhibition [5]: Active; inhibition [6]: Active
COC(=O)Nc1nc2cc(-c3nnc(O)c4ccccc34)ccc2[nH]1,2.53,inactive,inactive,–
Cn1c(=O)oc2cc(S(=O)(=O)Nc3ccccc3NC(=O)c3ccc(C(C)(C)C)cc3)ccc21,4.54,–,–,inhibition [7]: inactive
O=C1/C(=C/c2ccc3c(c2)OCO3)CCC/C1=C\c1ccc2c(c1)OCO2,4.75,inactive,inactive,–
O=C(Nc1ccc2oc3ncccc3c(=O)c2c1)c1ccc([N+](=O)[O-])cc1,3.5,inactive,inactive,–
O=C(Nc1ccccc1)Nc1ccc(Oc2cccc(C(F)(F)F)c2)nc1,5.04,inactive,inactive,–
O=C1c2ccccc2S(=O)(=O)N1CCS(=O)(=O)c1ccc(Cl)cc1Cl,2.69,inactive,inactive,–
N#Cc1ccc(N2CCN(S(=O)(=O)c3cccc4nonc34)CC2)cc1,2.51,inactive,inactive,–
CCN(c1ccccc1)S(=O)(=O)c1ccc2[nH]c(=O)oc2c1,3,–,–,inhibition [8]: Active; inhibition [7]: inactive; inhibition [9]: Active
O=C(CSc1nc2ccccc2o1)N1c2ccccc2Sc2ccccc21,6.09,inactive,inactive,–
COc1ccc(-c2nc3cc4c(cc3o2)Oc2ccccc2N4)cc1,5.09,inactive,inactive,–
Cn1c(=O)oc2cc(S(=O)(=O)Nc3ccccc3Oc3ccccc3Cl)ccc21,4.32,–,–,–
O=C(Nc1ccc(OC(F)(F)F)cc1)N1CCN(c2ncccn2)CC1,2.96,inactive,inactive,–
N#Cc1ccc(S(=O)(=O)N2CCNC(=O)[C@H]2CC(=O)Nc2cc(Cl)ccc2Cl)cc1,3.54,inactive,inactive,–

Structure (SMILES),logP [1],inhibition [2],inhibition [3],other results
O=S(=O)(c1ccccc1)N1CCN(C2c3ccccc3-c3ccccc32)CC1,4.26,inactive,inactive,–
Cn1c(=O)oc2cc(S(=O)(=O)Nc3ccccc3Sc3ccccc3)ccc21,3.91,–,–,–
Cn1c(=O)oc2cc(S(=O)(=O)Nc3cccc4cccnc34)ccc21,1.94,–,–,–
CC1=C(C(=O)N[n+]2cnc3cccc(F)c3c2N)Sc2ccccc2N1,-0.39,inactive,inactive,–
CCOc1ccc(Oc2ccc(NS(=O)(=O)c3ccc4c(c3)oc(=O)n4C)cc2)cc1,4.17,–,–,–
O=S(=O)(NC1CCCc2ccccc21)c1cccc2nonc12 (configuration not stated),3.28,inactive,inactive,–
O=C1c2ccccc2S(=O)(=O)N1C[C@@H]1CC(c2ccccc2Cl)=NO1,2.71,inactive,inactive,–
CC(C)COc1ccc(NS(=O)(=O)c2ccc3c(c2)oc(=O)n3C)cc1Cl,3.77,–,–,–
O=S(=O)(NCc1cc(F)cc2c1OCOC2)c1cccc2nonc12,2.2,inactive,inactive,–
C[C@@H](CS(=O)(=O)Nc1ccc2c(c1)oc(=O)n2C)c1ccccc1,3.06,–,–,–
Cc1noc(C)c1-c1nc(CN2C(=O)c3ccccc3S2(=O)=O)no1,0.51,inactive,inactive,–
Cn1c(=O)oc2cc(S(=O)(=O)N(CCC(N)=O)c3ccccc3)ccc21,1.23,–,–,–
C/C(=N/Nc1nnc(-c2ccccc2)c(-c2ccccc2)n1)c1ccco1,4.36,inactive,inactive,–
O=C(NNc1cc(C(F)(F)F)nc2ccccc12)Nc1cccc(Cl)c1,5.14,inactive,inactive,–
Cc1c(S(=O)(=O)N2CCN(C3c4ccccc4-c4ccccc43)CC2)cnn1-c1ccccc1,4.13,inactive,inactive,–
Cc1nc(-c2cnccn2)sc1C(=O)N1CCN(C2c3ccccc3-c3ccccc32)CC1,3.86,inactive,inactive,–
O=C(NCc1nc2ccccc2s1)c1cc(F)cc2c1OCOC2,3.12,inactive,inactive,–
